Test results reported in ChEMBL document CHEMBL1158613, “Novel trivalent anti-influenza reagent” (Bioorg Med Chem Lett, 2010).
The source made the active and inactive calls. The rule behind the calls is not given here.

How the values were obtained:
[1] = Aqueous solubility of the compound; assay type: physicochemical; conditions: buffer
Influenza A virus [2] = test: Antiviral activity against Influenza A/PR/8/1934 (H1N1) infected in MDCK cells assessed as of viral plaque formation at 4 degC relative to control; assay type: functional, A/Puerto Rico/8/1934(H1N1)
Procedure, shortened: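 Plaque reduction assay in MDCK cells infected with A/PR/8/1934 (H1N1), with compound at 400 μM during virus adsorption at 4 °C. Plaques were counted and expressed as a percentage of the virus-only control. Uninoculated cells served as the no-virus control. Single concentration only, with no dose range.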

Influenza A virus [3] = test: Antiviral activity against Influenza A/PR/8/1934 (H1N1) infected in MDCK cells assessed as viral plaque formation at 35 degC relative to control; assay type: functional, A/Puerto Rico/8/1934(H1N1)
Procedure, shortened: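 Plaque reduction assay in MDCK cells with A/PR/8/1934 (H1N1), with compound at 400 μM present during virus adsorption at 35 °C. The plaque count is given as a percentage of plaques in the virus-only control, and uninoculated cells were the blank. A single concentration was tested.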

Influenza A virus [4] = test: Inhibition of Influenza A/PR/8/1934 (H1N1)-induced hemagglutinination of chicken RBC; assay type: functional, organism-based; conditions: A/Puerto Rico/8/1934(H1N1)

| Compound | solubility [1] | Activity (Influenza A virus [2]) [%] | Activity (Influenza A virus [3]) [%] | inhibition (Influenza A virus [4]) |
| --- | --- | --- | --- | --- |
| NC(CCC(=O)NCCCCCCO[C@@H]1O[C@H](CO)[C@@H](O[C@@H]2O[C@H](CO)[C@H](O)[C@H](O)[C@H]2O)[C@@H](O)[C@H]1O)C(=O)NCCOCCOCCOc1ccc(C(c2ccc(OCCOCCOCCNC(=O)C(N)CCC(=O)NCCCCCCO[C@@H]3O[C@H](CO)[C@@H](O[C@@H]4O[C@H](CO)[C@H](O)[C@H](O)[C@H]4O)[C@@H](O)[C@H]3O)cc2)c2ccc(OCCOCCOCCNC(=O)C(N)CCC(=O)NCCCCCCO[C@@H]3O[C@H](CO)[C@@H](O[C@@H]4O[C@H](CO)[C@H](O)[C@H](O)[C@H]4O)[C@@H](O)[C@H]3O)cc2)cc1 (some centres undefined) | Soluble | 72.4 | 77.1 |  |
| NC(CCC(=O)NCCCCCCO[C@@H]1O[C@H](CO)[C@@H](O[C@@H]2O[C@H](CO)[C@H](O)[C@H](O)[C@H]2O)[C@@H](O)[C@H]1O)C(=O)NCCOCCOCCC(=O)Nc1ccc(C(c2ccc(NC(=O)CCOCCOCCNC(=O)C(N)CCC(=O)NCCCCCCO[C@@H]3O[C@H](CO)[C@@H](O[C@@H]4O[C@H](CO)[C@H](O)[C@H](O)[C@H]4O)[C@@H](O)[C@H]3O)cc2)c2ccc(NC(=O)CCOCCOCCNC(=O)C(N)CCC(=O)NCCCCCCO[C@@H]3O[C@H](CO)[C@@H](O[C@@H]4O[C@H](CO)[C@H](O)[C@H](O)[C@H]4O)[C@@H](O)[C@H]3O)cc2)cc1 (some centres undefined) | Soluble | 100 | 100 |  |
| CC(=O)N[C@H]1[C@@H]([C@@H](O)[C@H](O)CO)O[C@](O[C@H]2[C@@H](O)[C@@H](CO)O[C@@H](O[C@H]3[C@@H](O)[C@@H](O)[C@H](OCCCCCCNC(=O)CCC(N)C(=O)NCCOCCOCCC(=O)Nc4ccc(C(c5ccc(NC(=O)CCOCCOCCNC(=O)C(N)CCC(=O)NCCCCCCO[C@@H]6O[C@H](CO)[C@@H](O[C@@H]7O[C@H](CO)[C@H](O)[C@H](O[C@@]8(C(=O)O)C[C@H](O)[C@@H](NC(C)=O)[C@@H]([C@@H](O)[C@H](O)CO)O8)[C@H]7O)[C@@H](O)[C@H]6O)cc5)c5ccc(NC(=O)CCOCCOCCNC(=O)C(N)CCC(=O)NCCCCCCO[C@@H]6O[C@H](CO)[C@@H](O[C@@H]7O[C@H](CO)[C@H](O)[C@H](O[C@@]8(C(=O)O)C[C@H](O)[C@@H](NC(C)=O)[C@@H]([C@@H](O)[C@H](O)CO)O8)[C@H]7O)[C@@H](O)[C@H]6O)cc5)cc4)O[C@@H]3CO)[C@@H]2O)(C(=O)O)C[C@@H]1O (some centres undefined) | Soluble | 67.2 | 56.6 | inactive |
| CC(=O)N[C@H]1[C@@H]([C@@H](O)[C@H](O)CO)O[C@](O[C@H]2[C@@H](O)[C@@H](CO)O[C@@H](O[C@H]3[C@@H](O)[C@@H](O)[C@H](OCCCCCCNC(=O)CCC(N)C(=O)NCCOCCOCCOc4ccc(C(c5ccc(OCCOCCOCCNC(=O)C(N)CCC(=O)NCCCCCCO[C@@H]6O[C@H](CO)[C@@H](O[C@@H]7O[C@H](CO)[C@H](O)[C@H](O[C@@]8(C(=O)O)C[C@H](O)[C@@H](NC(C)=O)[C@@H]([C@@H](O)[C@H](O)CO)O8)[C@H]7O)[C@@H](O)[C@H]6O)cc5)c5ccc(OCCOCCOCCNC(=O)C(N)CCC(=O)NCCCCCCO[C@@H]6O[C@H](CO)[C@@H](O[C@@H]7O[C@H](CO)[C@H](O)[C@H](O[C@@]8(C(=O)O)C[C@H](O)[C@@H](NC(C)=O)[C@@H]([C@@H](O)[C@H](O)CO)O8)[C@H]7O)[C@@H](O)[C@H]6O)cc5)cc4)O[C@@H]3CO)[C@@H]2O)(C(=O)O)C[C@@H]1O (some centres undefined) | Soluble | 15.5 | 45.6 | inactive |
